According to ChEMBL document CHEMBL1147648, “Substituted coumarins as potent 5-lipoxygenase inhibitors” (Bioorg Med Chem Lett, 2006):

Legend:
[1] = tested on: Rattus norvegicus; assay: Oral absorption in rat at 20 mg/kg, po; assay type: ADME, organism-based; design: dose 20 mg/kg, route oral; conditions: in vivo
Summary of the method: (§1)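 Rats dosed orally at 20 mg/kg in 0.5% methocel, given as the water-soluble sodium salt of the hydroxy-acid precursor that cyclizes to the coumarin.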

[2] = target: T1, Polyunsaturated fatty acid 5-lipoxygenase (Homo sapiens, UniProt P09917); assay: Inhibition of LTB4 production in calcium ionophore A-23187-stimulated human polymorphonuclear leukocyte; assay type: functional
T1 sequence (P09917 whole entry): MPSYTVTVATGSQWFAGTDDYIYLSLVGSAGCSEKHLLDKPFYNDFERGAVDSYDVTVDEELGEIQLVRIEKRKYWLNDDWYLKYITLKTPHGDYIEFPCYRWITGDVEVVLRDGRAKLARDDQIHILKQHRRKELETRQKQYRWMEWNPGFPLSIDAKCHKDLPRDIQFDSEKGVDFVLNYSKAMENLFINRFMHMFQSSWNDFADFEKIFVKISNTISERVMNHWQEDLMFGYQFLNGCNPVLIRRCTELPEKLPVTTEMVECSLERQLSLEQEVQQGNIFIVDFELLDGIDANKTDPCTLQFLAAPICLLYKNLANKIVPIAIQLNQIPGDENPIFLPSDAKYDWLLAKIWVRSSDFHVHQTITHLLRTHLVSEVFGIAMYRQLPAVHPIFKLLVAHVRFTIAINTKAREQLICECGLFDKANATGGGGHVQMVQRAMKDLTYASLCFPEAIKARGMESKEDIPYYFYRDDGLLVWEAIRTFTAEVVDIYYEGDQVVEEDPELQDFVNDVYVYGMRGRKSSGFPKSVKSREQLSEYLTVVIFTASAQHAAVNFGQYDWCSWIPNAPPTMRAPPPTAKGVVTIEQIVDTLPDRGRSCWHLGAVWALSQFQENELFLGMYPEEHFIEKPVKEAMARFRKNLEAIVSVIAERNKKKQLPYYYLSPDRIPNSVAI

[3] = target: T1, Polyunsaturated fatty acid 5-lipoxygenase; assay: Inhibition of human 5-LO
[4] = target: T1, Polyunsaturated fatty acid 5-lipoxygenase; assay: Inhibition of LTB4 production in calcium ionophore A-23187-stimulated human whole blood; assay type: functional, tissue-based
[5] = Oral bioavailability in squirrel monkey at 10 mg/kg, po; assay type: ADME, organism-based, Saimiri sciureus; conditions: in vivo
[6] = target: T2, Polyunsaturated fatty acid 5-lipoxygenase (Rattus norvegicus) (UniProt P12527); assay: Activity against carrageenan-induced inflammation in orally dosed rat pleural cavity assessed as inhibition of LTB4 biosynthesis after 2 hrs; assay type: functional, organism-based
T2 sequence (whole entry): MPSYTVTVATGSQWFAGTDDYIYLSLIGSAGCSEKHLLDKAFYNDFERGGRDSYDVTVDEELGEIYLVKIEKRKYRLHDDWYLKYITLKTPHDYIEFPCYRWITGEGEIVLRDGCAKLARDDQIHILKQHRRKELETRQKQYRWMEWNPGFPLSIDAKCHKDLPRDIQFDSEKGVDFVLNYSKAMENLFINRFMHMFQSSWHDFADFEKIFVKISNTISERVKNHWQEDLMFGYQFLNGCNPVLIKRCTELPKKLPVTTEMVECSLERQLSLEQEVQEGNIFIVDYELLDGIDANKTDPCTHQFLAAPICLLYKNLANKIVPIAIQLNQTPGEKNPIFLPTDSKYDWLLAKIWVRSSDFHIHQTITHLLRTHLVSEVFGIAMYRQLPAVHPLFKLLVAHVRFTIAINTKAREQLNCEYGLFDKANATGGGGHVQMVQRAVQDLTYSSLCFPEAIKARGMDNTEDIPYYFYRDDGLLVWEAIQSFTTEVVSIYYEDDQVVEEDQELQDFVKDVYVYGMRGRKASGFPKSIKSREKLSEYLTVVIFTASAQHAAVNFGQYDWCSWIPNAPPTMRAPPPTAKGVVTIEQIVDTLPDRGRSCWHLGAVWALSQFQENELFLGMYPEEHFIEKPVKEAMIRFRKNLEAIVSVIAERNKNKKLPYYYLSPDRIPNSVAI

[7] = Cmax in squirrel monkey at 10 mg/kg, po after 2 hrs; assay type: ADME, organism-based, Saimiri sciureus; design: dose 10 mg/kg, route oral; conditions: in vivo
[8] = Oral bioavailability in rat at 20 mg/kg, po; assay type: ADME, organism-based; conditions: in vivo; summary of the method: as §1
[9] = Cmax in rat at 20 mg/kg, po; assay type: ADME, organism-based; design: dose 20 mg/kg, route oral; conditions: in vivo; summary of the method: as §1

SMILES | IC50 [2] [nM] | IC50 [3] [nM] | IC50 [4] [nM] | other results
O=c1cc(-c2ccc(F)cc2)c2ccc(Sc3cc(F)cc(C(O)(C(F)(F)F)C(F)(F)F)c3)cc2o1 | – | – | – | Fa [1]: Not Active
O=c1cc(-c2ccoc2)c2ccc(COc3cc(F)cc([C@]4(O)C[C@H]5CO[C@@H](C4)O5)c3)cc2o1 | 3 | 200 | 48 | –
O=C([O-])/C=C(/c1ccc(F)cc1)c1ccc(Sc2cc(F)cc(C(O)(C(F)(F)F)C(F)(F)F)c2)cc1[O-].[Na+].[Na+] | – | – | – | bioavailability [5]: 30%; ED50 [6]: 1.6 mg/kg; Cmax [7]: 1.2 µM; bioavailability [8]: 100%; Cmax [9]: 16 µM
O=c1cc(-c2ccoc2)c2ccc(Sc3cc(F)cc(C(O)(C(F)(F)F)C(F)(F)F)c3)cc2o1 | 0.8 | 9 | 52 | –
O=c1cc(-c2ccc(F)cc2)c2ccc(COc3cc(F)cc(C(O)(C(F)(F)F)C(F)(F)F)c3)cc2o1 | 1.9 | 55 | 150 | –
O=c1cc(-c2ccccc2)c2ccc(Sc3cc(F)cc(C(O)(C(F)(F)F)C(F)(F)F)c3)cc2o1 | 0.5 | 26 | 88 | –
